Assay results taken from ChEMBL document CHEMBL4229340, “Attaching NorA efflux pump inhibitors to methylene blue enhances antimicrobial photodynamic inactivation of Escherichia coli and Acinetobacter baumannii in vitro and in vivo” (Bioorg Med Chem Lett, 2018).
Active and inactive are the calls of the source. No cut-off for these calls is given here.

Legend:
Escherichia coli [1] = assay: Photodynamic antibacterial activity against TolC deficient Escherichia coli JW5503-1 assessed as bacterial killing at 10 uM incubated for 30 mins followed by 6 J/cm'2 irradiation with red light relative to control; type: functional
Summary of the method: (§1)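 E. coli K-12 and isogenic TolC knockout JW5503-1 were exposed to compound at 1-20 μM, then illuminated with 652 nm red light at 100 mW/cm2 to 6 J/cm2, or kept dark. Serially diluted aliquots were plated for CFU and survival fraction determined. Mean ± SEM from three independent experiments.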

Acinetobacter baumannii [2] = assay: Photodynamic antibacterial activity against wild type Acinetobacter baumannii AB007 assessed as bacterial killing at 20 uM incubated for 30 mins followed by 6 J/cm'2 irradiation with red light relative to control; type: functional
Summary of the method: (§2)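 A. baumannii AB007 was exposed to compound at 1-20 μM, with or without red-light illumination, alongside dark controls. Survival fraction came from CFU counts. Mean ± SEM from three independent experiments.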

Escherichia coli [3] = assay: (§3) Photodynamic antibacterial activity against enteropathogenic Escherichia coli WS2572 infected in BALB/c mouse full-thickness third-degree burn infection model assessed as reduction in bacterial load in shaved dorsal surfaces of mouse after 15 mins followed by up to 120 J/cm'2 irradiation with red light over 20 mins measured after 1 day by bioluminescence imaging method; type: functional, organism-based
Summary of the method: (§4)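 Mouse full-thickness third-degree burn on the shaved back, inoculated with bioluminescent EPEC WS2572. Wounds got 40 μL of 250 μM stock compound, then 652 nm red light at 0, 12, 36, 84, 108 and 120 J/cm2 or no light. Normalized wound RLU (mean ± SEM, 4-6 mice/group) was imaged during illumination and daily for 14 days after.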

Escherichia coli [4] = assay: as §3, with “12 days” for “1 day”; type: functional, organism-based; summary of the method: as §4
Acinetobacter baumannii [5] = assay: (§5) Photodynamic antibacterial activity against Acinetobacter baumannii AB Iraqi 007 infected in BALB/c mouse needle back-scratch wound abrasion infection model assessed as reduction in bacterial load in shaved dorsal surfaces of mouse after 15 mins followed by 108 J/cm'2 irradiation with red light over 20 mins by bioluminescence imaging method; type: functional, organism-based
Summary of the method: (§6)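 Bioluminescent A. baumannii inoculated into needle-scratch wounds on shaved mouse backs. Sites got 40 μL of a 250 μM stock of compound, then 652 nm red light at 0, 12, 36, 84, 108 and 120 J/cm2, or were kept dark (dark controls). Normalized wound RLU (mean ± SEM, 4-6 mice/group) was imaged during illumination, then daily for 14 days.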

Acinetobacter baumannii [6] = assay: as §5, with “followed by up to 120 J/cm'2 irradiation” for “followed by 108 J/cm'2 irradiation”, “20 mins measured after 10 days by bioluminescence” for “20 mins by bioluminescence”; type: functional, organism-based; summary of the method: as §6
Escherichia coli [7] = assay: Photodynamic antibacterial activity against TolC deficient Escherichia coli JW5503-1 assessed as bacterial killing at 20 uM incubated for 30 mins followed by 6 J/cm'2 irradiation with red light relative to control; type: functional; summary of the method: as §1
Escherichia coli [8] = assay: Photodynamic antibacterial activity against wild type Escherichia coli K-12 assessed as bacterial killing at 20 uM incubated for 30 mins followed by 6 J/cm'2 irradiation with red light relative to control; type: functional; summary of the method: as §1
Escherichia coli [9] = assay: Photodynamic antibacterial activity against wild type Escherichia coli K-12 assessed as bacterial killing at 10 uM incubated for 30 mins followed by 6 J/cm'2 irradiation with red light relative to control; type: functional; summary of the method: as §1
Escherichia coli [10] = assay: Dark toxicity against TolC deficient Escherichia coli JW5503-1 assessed as reduction in bacterial load at 1 to 20 uM incubated for 30 mins; type: organism-based; details: in vitro, 0.5 h; summary of the method: as §1
Escherichia coli [11] = assay: Dark toxicity against wild type Escherichia coli K-12 assessed as reduction in bacterial load at 1 to 20 uM incubated for 30 mins; type: organism-based; details: in vitro, 0.5 h; summary of the method: as §1
Acinetobacter baumannii [12] = assay: Dark toxicity against wild type Acinetobacter baumannii AB007 assessed as reduction in bacterial load at 1 to 20 uM incubated for 30 mins; type: organism-based; details: in vitro, 0.5 h; summary of the method: as §2
Escherichia coli [13] = assay: Dark toxicity against enteropathogenic Escherichia coli WS2572 infected in BALB/c mouse full-thickness third-degree burn infection model assessed as reduction in bacterial load in shaved dorsal surfaces of mouse measured after 15 mins by bioluminescence imaging method; type: organism-based; parameters: scale not given: the % may be the effect or the level left; details: in vivo, 0.25 h; summary of the method: as §4
Escherichia coli [14] = assay: as §3, with “36” for “up to 120”, “mins” for “mins measured after 1 day”; type: functional; parameters: scale not given: the % may be the effect or the level left; summary of the method: as §4
Escherichia coli [15] = assay: as §3, with “84” for “up to 120”, “mins” for “mins measured after 1 day”; type: functional, organism-based; summary of the method: as §4
Escherichia coli [16] = assay: as §3, with “10 days” for “1 day”; type: functional, organism-based; summary of the method: as §4
Escherichia coli [17] = assay: as §3, with “mins” for “mins measured after 1 day”; type: functional; parameters: scale not given: the % may be the effect or the level left; summary of the method: as §4
Acinetobacter baumannii [18] = assay: Dark toxicity against Acinetobacter baumannii AB Iraqi 007 infected in BALB/c mouse needle back-scratch wound abrasion infection model assessed as reduction in bacterial load in shaved dorsal surfaces of mouse measured after 15 mins by bioluminescence imaging method; type: organism-based; parameters: scale not given: the % may be the effect or the level left; details: in vivo, 0.25 h; summary of the method: as §6
Acinetobacter baumannii [19] = assay: as §5, with “36” for “108”; type: functional; parameters: scale not given: the % may be the effect or the level left; summary of the method: as §6
Escherichia coli [20] = assay: Dark toxicity against enteropathogenic Escherichia coli WS2572 infected in BALB/c mouse full-thickness third-degree burn infection model assessed as reduction in bacterial load in shaved dorsal surfaces of mouse after 15 mins measured after 1 day by bioluminescence imaging method; type: organism-based; details: in vivo; summary of the method: as §4
Acinetobacter baumannii [21] = assay: Dark toxicity against Acinetobacter baumannii AB Iraqi 007 infected in BALB/c mouse needle back-scratch wound abrasion infection model assessed as bacterial load in shaved dorsal surfaces of mouse after 15 mins measured after 1 day by bioluminescence imaging method; type: organism-based; details: in vivo; summary of the method: as §6
Acinetobacter baumannii [22] = assay: as §5, with “followed by up to 120 J/cm'2 irradiation” for “followed by 108 J/cm'2 irradiation”, “20 mins measured after 1 day by bioluminescence” for “20 mins by bioluminescence”; type: functional; parameters: scale not given: the % may be the effect or the level left; summary of the method: as §6
Acinetobacter baumannii [23] = assay: Dark toxicity against Acinetobacter baumannii AB Iraqi 007 infected in BALB/c mouse needle back-scratch wound abrasion infection model assessed as reduction in bacterial load in shaved dorsal surfaces of mouse after 15 mins measured after 12 days by bioluminescence imaging method; type: organism-based; details: in vivo; summary of the method: as §6
Acinetobacter baumannii [24] = assay: as §5, with “84” for “108”; type: functional, organism-based; summary of the method: as §6
Acinetobacter baumannii [25] = assay: as §5, with “followed by up to 120 J/cm'2 irradiation” for “followed by 108 J/cm'2 irradiation”, “20 mins measured up to 6 days by bioluminescence” for “20 mins by bioluminescence”; type: functional, organism-based; summary of the method: as §6

With `CN(C)c1ccc2nc3ccc(=[N+](C)C)cc-3sc2c1` the Activity (Escherichia coli [1]) was “Active”, the Activity (Acinetobacter baumannii [2]) was “Active” and the Activity (Escherichia coli [3]) was “inactive”. The Activity (Escherichia coli [4]) was “Active”, the Activity (Acinetobacter baumannii [5]) was “Active” and the Activity (Acinetobacter baumannii [6]) was “Active”.

`CN(CCN(C)c1ccc2nc3ccc(N(C)C)cc3[s+]c2c1)C(=O)c1ccc(-c2cc3cc([N+](=O)[O-])ccc3[nH]2)cc1.[Cl-]` was tested, and the Activity (Escherichia coli [7]) was “Active”, the LCK (Escherichia coli [1]) was 6 and the LCK (Escherichia coli [8]) was 6. The LCK (Escherichia coli [9]) was 4, the Activity (Escherichia coli [10]) was “Non-Toxic” and the Activity (Escherichia coli [11]) was “Non-Toxic”. For the same molecule, the Activity (Acinetobacter baumannii [12]) was “Non-Toxic”, the LCK (Acinetobacter baumannii [2]) was 4 and the Activity (Escherichia coli [13]) was 40%. The Activity (Escherichia coli [14]) was 80%, the Activity (Escherichia coli [15]) was “Active” and the Activity (Escherichia coli [16]) was “Active”.

In the case of `CN(C)c1ccc2nc3ccc(N(C)C)cc3[s+]c2c1.[Cl-]` [METHYLENE BLUE ANHYDROUS], the LCK (Escherichia coli [7]) was 3.5, the LCK (Escherichia coli [8]) was 2.5 and the LCK (Escherichia coli [9]) was 2. For the same molecule, the Activity (Escherichia coli [10]) was “Non-Toxic”, the Activity (Escherichia coli [11]) was “Non-Toxic” and the Activity (Acinetobacter baumannii [12]) was “Non-Toxic”. The Activity (Escherichia coli [13]) was 25%, the Activity (Escherichia coli [17]) was 90% and the Activity (Acinetobacter baumannii [18]) was less than 25%. The Activity (Acinetobacter baumannii [19]) was 50%, the Activity (Escherichia coli [20]) was “Not Active” and the Activity (Acinetobacter baumannii [21]) was greater than 50%. For the same molecule, the Activity (Acinetobacter baumannii [22]) was greater than 50% and the Activity (Acinetobacter baumannii [23]) was “Toxic”.

`CN(CCCOc1ccccc1NC(=O)Nc1ccc2ccccc2c1)CCN(C)c1ccc2nc3ccc(N(C)C)cc3[s+]c2c1.[Cl-]` was tested, and the LCK (Escherichia coli [7]) was 4.5, the LCK (Escherichia coli [8]) was 3 and the Activity (Escherichia coli [10]) was “Non-Toxic”. The Activity (Escherichia coli [11]) was “Non-Toxic”, the Activity (Acinetobacter baumannii [12]) was “Non-Toxic” and the LCK (Acinetobacter baumannii [2]) was 4.

Work on `CN(CCN(C)c1ccc2nc3ccc(N(C)C)cc3[s+]c2c1)Cc1ccc(-c2cc3cc([N+](=O)[O-])ccc3[nH]2)cc1.[Cl-]` yielded an LCK (Escherichia coli [7]) of 7, an LCK (Escherichia coli [1]) of 2 and an LCK (Escherichia coli [8]) of 4. The LCK (Escherichia coli [9]) was 2, the Activity (Escherichia coli [10]) was “Non-Toxic” and the Activity (Escherichia coli [11]) was “Non-Toxic”. For the same molecule, the Activity (Acinetobacter baumannii [12]) was “Non-Toxic”, the Activity (Acinetobacter baumannii [2]) was “Active” and the Activity (Acinetobacter baumannii [18]) was less than 25%. For the same molecule, the Activity (Acinetobacter baumannii [19]) was 95%, the Activity (Acinetobacter baumannii [24]) was “Active” and the Activity (Acinetobacter baumannii [21]) was greater than 50%. For the same molecule, the Activity (Acinetobacter baumannii [23]) was “Toxic” and the Activity (Acinetobacter baumannii [25]) was “Active”.
